From PubChem BioAssay
DENV2 CPE rescue – protects cells from dengue virus 2 cytopathic effect; DENV2-infected cells, cytopathic effect rescue, plate reader; CPE inhibition, % at 9.99 µM; 350,000 compounds, 1.7% hits; AID 651640; in the data active means CPE inhibition above about 20%, passing the limit was not always enough; inconclusive means no clear call, values can overlap the other calls; tested in BHK-21 cells;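 further: 0% = median of neutral control wells and 100% = median of positive control wells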
ERAP1 inh – blocks human ERAP1 aminopeptidase activity; 340,000 compounds, 0.15% hits; inhibition, % at 10.7 µM; recombinant ERAP1, Leu-AMC fluorescence, 60 min; Q9NZ08;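 active means mean replicate inhibition of at least 30%, or all replicates individually reaching that 30% level; inactive means mean below 30% and not every replicate reaching it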;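 further: 0% = neutral control wells and 100% = L-leucinethiol positive control wells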
SIRT5 block – inhibitors of human sirtuin-5 desuccinylase | Q9NXA8 | Purified SirT5, succinyl-peptide AMC, trypsin-coupled fluorescence | inhibition, % at 15 µM | 330,000 compounds, 1.1% hits | AID 652115; in the data active means inhibition above about 15%; inconclusive means no clear call, values can overlap the other calls
Target sequence (Q9NXA8 whole entry, looked up): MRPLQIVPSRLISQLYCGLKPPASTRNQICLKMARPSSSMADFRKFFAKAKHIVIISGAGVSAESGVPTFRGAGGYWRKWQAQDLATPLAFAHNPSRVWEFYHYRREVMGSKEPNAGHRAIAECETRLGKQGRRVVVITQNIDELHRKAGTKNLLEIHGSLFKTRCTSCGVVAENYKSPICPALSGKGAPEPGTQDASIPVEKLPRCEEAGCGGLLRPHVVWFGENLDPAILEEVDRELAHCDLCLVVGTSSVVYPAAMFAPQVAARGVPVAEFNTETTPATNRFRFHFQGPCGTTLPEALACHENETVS
PglD inh – inhibitors of Campylobacter jejuni PglD acetyltransferase; purified PglD enzyme, DTNB colorimetric CoA detection; inhibition, % at 12.5 µM; 360,000 compounds, 0.098% hits; in the data active means inhibition above about 16%, passing the limit was not always enough; inconclusive means no clear call, values can overlap the other calls
E-sel inducer – induces E-selectin expression in human endothelial cells; activation, % at 7.58 µM; AID 686992; 260,000 compounds, 0.37% hits; HUVEC E-selectin immunofluorescence imaging; normalized: neutral wells 0, TNF-alpha wells 100;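 active means mean E-selectin-positive cell signal at least 10% of the positive control, reached in at least 60% of replicates, without over 20% cell loss; inconclusive means no rule given, readout overlaps actives, possibly toxicity-flagged; inactive means the rest, including those meeting only one limit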
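System: HUVEC, human umbilical vein endothelial cells; quantity: 3,000 cells/well; buffer or medium: EGM-2 medium, gelatin-coated wells; dosing: single-point compound dose; detection: immunofluorescence imaging; evaluation: % PE-positive cells; benchmarks: TNF-alpha, DMSO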
An asterisk follows results filed as active; ? = inconclusive; / = no result given; ! = not active in a repeat. A selection: hits, their analogues and other compounds. The true share with any hit is near 2.5%.

SMILES | DENV2 CPE rescue | ERAP1 inh | SIRT5 block | PglD inh | E-sel inducer
CC(C)NC(=O)N(C)C[C@H]1Oc2c(NC(=O)CCCCCC(=O)Nc3ccccc3N)cccc2C(=O)N([C@@H](C)CO)C[C@H]1C | 2.0 | 4.7 | 9.2 | / | 40.4*
O=S(=O)(c1ccc(=S)[nH]c1)N1CCN(Cc2ccccc2)CC1 | 24.8* | 2.8 | -0.1 | -7.7 | -0.5
Cc1ccc(C(=O)Nc2ccc(CN3CCCCC3)cc2)c(C)c1 | 34.8* | -1.0 | -2.5 | / | /
CCCc1cc(=O)oc2c(C)c(OCC(=O)N3C[C@H]4C[C@@H](C3)c3cccc(=O)n3C4)ccc12 | 28.7* | 10.2 | / | 5.1 | /
Cc1nc(C(C)NC(=O)c2cc(COc3ccc(C)c(C)c3)on2)c(C)s1 (stereo unspecified) | 10.2 | -0.4 | 1.4 | 9.9 | /
CCOC(=O)COc1nc(OC)nc(N2CCOCC2)n1 | / | / | / | -8.2 | /
COc1ccc([Si](C)(C)[C@@H]2[C@@H](CCO)O[C@]3(C(=O)N4c5c(cc(OC)cc53)C(C)=CC4(C)C)[C@H]2C)cc1 | 2.9 | -2.2 | 15.2* | 0.1 | /
NC(=O)[C@H]1[C@@H]2C(=O)O[C@@H](c3ccccc3)[C@@H](c3ccccc3)N2[C@@H](c2ccccc2OCCO)[C@]12C(=O)Nc1ccc(C#CC3(O)CCCCCC3)cc12 | -4.6 | 2.6 | 16.0* | 2.5 | /
CN(C)c1ccc(C=Nc2ccc(N(C)C)cc2)cc1 | / | / | / | 0.5 | /
C[C@@H]1CN([C@H](C)CO)C(=O)c2cccc(NC(=O)C3CC3)c2O[C@@H]1CN(C)CC1CC1 | -4.1 | -0.3 | -6.9 | -0.2 | 77.2*
CC(C)NC(=O)N(C)C[C@H]1Oc2c(NC(=O)CCCCCC(=O)Nc3ccccc3N)cccc2C(=O)N([C@H](C)CO)C[C@@H]1C | -10.7 | -0.8 | / | / | -15.3
COc1ccc(CNC(=O)/C=C/[C@H]2O[C@@H](n3cnc4c(NC(=O)c5ccccc5)ncnc43)[C@H](O)[C@@H]2O)cc1 | ? | -10.9 | -4.1 | 1.1 | 0.0
C/C=C/c1ccc([C@@H]2[C@H](CO)N(Cc3cncnc3)C23CN(C(=O)COC)C3)cc1 | 22.1* | 0.4 | -0.5 | / | 0.0
CCOC(=O)c1c(C)[nH]c(C(=O)COC(=O)C2(C)CC2(Cl)Cl)c1C (stereo unspecified) | / | / | / | 3.5 | -1.2
COc1ccc(S(=O)(=O)N(C)C[C@@H]2OCCCC[C@H](C)Oc3ccc(NC(=O)Nc4ccc(F)cc4)cc3C(=O)N([C@@H](C)CO)C[C@H]2C)cc1 | -2.1 | 1.0 | 12.9 | -1.5 | 0.1
COc1ccc(S(=O)(=O)N2CCN(CCc3ccccc3)CC2)c(OC)c1 | ? | -2.1 | -2.8 | 1.6 | /
COc1cccc(-c2ccc([C@@H]3[C@H]4CN(CC5CC5)CCCCN4[C@H]3CO)cc2)c1 | 58.4* | 1.3 | -2.6 | 1.8 | -0.1
C[C@@H]1CN([C@@H](C)CO)C(=O)c2cc(NC(=O)C3CC3)ccc2O[C@@H]1CN(C)Cc1ccc(Oc2ccccc2)cc1 | 79.0* | 3.6 | 2.8 | -1.3 | /
CCOC(=O)C1(C)CCN1C(=O)c1ccc(Cl)cc1Cl (stereo unspecified) | -4.1 | 0.6 | 0.9 | -0.7 | -0.1
Cc1ccc(C(=O)Nc2ccccc2C(=O)N2CC(C)OC(C)C2)cc1 (stereo unspecified) | ? | -0.2 | / | 4.7 | 0.1
COc1ccc(S(=O)(=O)N(C)C[C@@H]2Oc3ccc(NC(=O)CCC(F)(F)F)cc3CC(=O)N([C@@H](C)CO)C[C@H]2C)cc1 | 25.4* | -0.3 | 1.2 | -1.3 | -0.1
Nc1c(Br)cc(Br)c2c1C(=O)c1c(cccc1S(=O)(=O)O)C2=O | -3.5 | 0.5 | -4.4 | 3.2 | 123.9*
CC(C)(C)N1C(=O)c2ccc(C(=O)Nc3ccc(O)cc3)cc2C1=O | 54.3* | 0.0 | 4.2 | 2.3 | /
CCCCCCCCN1C(=O)[C@@H](CC(=O)NCc2cccc(C(F)(F)F)c2)C[C@@]2(C(=O)OC)C1=C[C@H](C(C)(C)C)O[C@@H]2C | 5.0 | -1.6 | / | / | -0.4
COc1ccc(CNC(=O)C(c2ccco2)N(Cc2cccs2)C(=O)Cc2cccs2)cc1 (stereo unspecified) | / | / | / | -17.7 | /
SMILES | DENV2 CPE rescue | ERAP1 inh | SIRT5 block | PglD inh | E-sel inducer
C[C@@H]1CN([C@H](C)CO)S(=O)(=O)c2ccc(Br)cc2O[C@@H]1CN(C)C(=O)CN1CCOCC1 | 55.4*! | 4.8 | -5.9 | -1.2 | -1.5
CCCC#Cc1ccc2c(c1)O[C@H](CN(C)Cc1cncnc1)[C@H](C)CN([C@@H](C)CO)S2(=O)=O | 5.0 | -0.2 | 0.0 | -1.1 | -0.2
C[C@H]1CN([C@@H](C)CO)C(=O)c2cccc(NC(=O)CCCCCC(=O)Nc3ccccc3N)c2O[C@H]1CN(C)S(=O)(=O)c1cccs1 | 54.8* | -0.4 | 5.9 | / | -0.1
COc1ccc(NC(=O)N(C)C[C@@H]2Oc3ccc(NS(=O)(=O)c4ccc(F)cc4)cc3C(=O)N([C@H](C)CO)C[C@H]2C)cc1 | -0.2 | 3.4 | 40.2* | -3.3 | -0.1
CCN(CC)S(=O)(=O)c1cccc(-c2nnc(SCC(=O)c3ccc(Cl)s3)n2C)c1 | / | / | / | 2.1 | /
CCN(CC(=O)NCc1ccc(Cl)cc1)C(=O)CCC(=O)c1ccc(F)cc1 | -5.9 | -0.9 | -5.7 | / | 0.1
CCCCNc1c(-c2ccc(-c3cccc(Cl)c3)cc2)nc2ccc(Cl)cn12 | 58.6* | / | / | 4.1 | 0.4
C[C@@H]1CN([C@@H](C)CO)S(=O)(=O)c2ccc(C#CCN(C)C)cc2O[C@H]1CN(C)Cc1ccccc1 | 23.8* | -2.5 | 3.4 | -1.8 | -0.2
Cc1c(OCC(=O)N2C[C@H]3C[C@@H](C2)c2cccc(=O)n2C3)ccc2c3c(c(=O)oc12)CCCC3 | -17.8 | -1.2 | 3.5 | -4.4 | /
COc1cccc(-c2ccc(C3[C@H]4CNC[C@@H]3N4Cc3cc(F)ccc3F)cc2)c1 (stereo partly specified) | -9.6 | 0.3 | -5.4 | / | -0.1
CC(C)CNC(=O)C1Nc2ccccc2C2C=CCC12 (stereo unspecified) | 63.2* | -4.0 | / | -0.1 | /
COc1cccc(C2=CC(=O)CC(C)(C)C2)c1 | 1.4 | 1.2 | -1.0 | 3.2 | 0.2
C[C@H]1CN([C@@H](C)CO)C(=O)CCCn2nncc2CO[C@@H]1CN(C)C(=O)Nc1ccc(-c2cccs2)cc1 | ? | 0.1 | 7.7 | -1.7 | -0.2
Cc1noc(C)c1NC(=O)Nc1cccc2c1O[C@H](CN(C)Cc1ccc(C(=O)O)cc1)[C@H](C)CN([C@@H](C)CO)C2=O | 26.3* | -9.9 | 0.2 | -3.9 | /
Cc1nc(/N=C\c2ccc(N(C)C)cc2)sc1C | 32.6* | 0.0 | -5.3 | -0.8 | 0.0
CCOc1ccc(C2c3[nH]c4ccccc4c3CCN2CCCn2cccn2)cc1 (stereo unspecified) | / | 4.0 | -3.1 | / | /
C[C@H]1CN([C@@H](C)CO)C(=O)c2cc(NC(=O)Nc3ccccc3)ccc2O[C@@H]1CN(C)C(=O)Nc1ccc(C(F)(F)F)cc1 | 21.8* | 1.6 | 6.0 | 3.6 | 40.4*
